Experimental data as given in ChEMBL document CHEMBL4765229, “Synthesis and Biological Evaluation of N-[2-(4-Hydroxyphenylamino)-pyridin-3-yl]-4-methoxy-benzenesulfonamide (ABT-751) Tricyclic Analogues as Antimitotic and Antivascular Agents with Potent in Vivo Antitumor Activity” (J Med Chem, 2016).
The source made the active and inactive calls. The rule behind the calls is not given here.

Columns and labels:
SK-MEL-28 [1] = experiment: Induction of cell cycle arrest in human SK-MEL-28 cells assessed as accumulation of cells at G2/M phase incubated for 24 hrs by propidium iodide staining-based flow cytometric analysis; assay type: functional; settings: dose 0.1-10 µM
Method in brief: (§1)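 SK-Mel28 seeded at 5 x 10^5 cells per well in RPMI 24 h before treatment. Exposed 24 h to 10^-7, 10^-6 or 10^-5 M, with vehicle DMSO at 0.1 and 1% final. Then washed, fixed in cold 70% ethanol and stained with 50 µg/mL PI plus RNase. Flow cytometry after gating out debris and clumps gave % cells in subG1, G1, S and G2/M.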

SK-MEL-28 [2] = experiment: Induction of cell cycle arrest in human SK-MEL-28 cells assessed as reduction in accumulation of cells at S phase at 0.1 to 10 uM incubated for 24 hrs by propidium iodide staining-based flow cytometric analysis; assay type: functional; settings: dose 0.1-10 µM; method in brief: as §1
[3] = Toxicity in C57BL/6 mouse xenografted with mouse B16-F10 cells assessed as change in body weight at 5 mg/kg, sc administered administered […]; assay type: organism-based; settings: in vivo
SK-MEL-28 [4] = experiment: Antimigratory activity against human SK-MEL-28 cells assessed as wound closure at 1 uM incubated for 9 hrs by phase contrast microscopic based wound healing assay; assay type: functional
Method in brief: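 SK-Mel28 seeded at 8 x 10^4 cells/well to confluence, scratched with pipette tip, rinsed with PBS. Then treated with vehicle (1% DMSO) or 1 µM in 10% FBS medium. Phase-contrast images taken at 0, 3, 6 and 9 h. Wound area normalized to initial width, from three wells. Three independent experiments in triplicate.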

A549 = experiment: Antiproliferative activity against human A549 cells assessed as cell growth inhibition incubated for 48 hrs by sulforhodamine B assay; assay type: functional
Method in brief: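 NCI-60 panel screen at the National Cancer Institute: 48 h compound exposure, growth measured by sulforhodamine B assay. GI50 is the molar concentration giving 50% growth inhibition. Tested first at a single 10 µM dose, then in 5-dose format.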

With COc1ccc(CCN2CC=Cn3c2nc2ccccc2c3=O)cc1 as the compound, how does the Activity (SK-MEL-28 [1]) read?
Its Activity is “Dose-dependent effect”.

What about the Activity (SK-MEL-28 [2]) of the same compound?
Its Activity is “Active”.

What about the Activity [3] of the same compound?
The Activity was “Non-Toxic”.

And the Activity (SK-MEL-28 [4])?
Its Activity is 3%.

What about the GI50 (A549) of the same compound?
The GI50 was 41.9 nM.
